From PMC8892239 (EFSA Journal, 2022)
≈ marks a conversion by molar mass, not a printed value. Where “and” joins values, the source holds several entries; their conditions need not be identical. Identical values can stand only once. Like-named read-outs stand apart in the source and are kept apart here.

Tests used:
[1] = Stability of EQ in complete feed for chickens for fattening; assay type: physicochemical; conditions: 50, 150 or 500 mg EQ/kg feed
[2] = Forced degradation of EQ in compound feed; assay type: physicochemical
[3] = Metabolism of 14C-EQ in liver slices; assay type: in vitro ADME, rat, laying hen and goat; conditions: 10 and 100 µM, 37°C, 2 h
[4] = Metabolism of 14C-EQ in liver microsomes; assay type: in vitro ADME, rat, laying hen and goat; conditions: 10 and 100 µM, 37°C, 2 h
Procedure, shortened: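 Liver microsomes were used. Hen (Isa-Warren) and goat (Deutsche Edelziege/Burenziege) microsomes were prepared in-house; rat microsomes were commercial. Incubation was with ring-¹⁴C(U)-labelled test compound at 10 and 100 µM, 37°C, 2 h.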

Atlantic salmon = assay: Tolerance study in Atlantic salmon; assay type: in vivo, Salmo salar L.
[5] = Residues of EQ and EQDM in fish flesh; assay type: in vivo; conditions: Atlantic salmon, oral, 50 mg EQ/kg feed
Procedure, shortened: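 Flesh was sampled from 15 fish per group after 90 days of feeding. The parent compound and its dimer were quantified by HPLC with fluorescence detection.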

Adsorption coefficient = assay type: physicochemical
Procedure, shortened: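 Koc estimated under GLP per OECD 121 from the HPLC retention time of the test compound. Runs were done at pH 6.5 and at pH 2.5 because the compound ionises at soil-relevant pH.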

Eisenia andrei = assay: Earthworm reproduction test, OECD 222; assay type: in vivo; conditions: 56 days, nominal
Procedure, shortened: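 GLP 56-day Eisenia andrei test per OECD 222. Eight nominal soil levels were used: 16, 29, 53, 95, 171, 309, 556 and 1,000 mg/kg soil DW. A solvent control was included. Four replicates per treatment, eight for the solvent control, 10 worms per replicate. Reproduction, mortality and growth were scored.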

terrestrial plants = assay: Seedling emergence and seedling growth test, OECD 208, three plant species; assay type: in vivo, Avena sativa, Brassica napus, Pisum sativum
Procedure, shortened: (§1)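 Soil was spiked with the test compound; measured concentrations were checked against nominal. From 50% emergence in controls, emergence, survival and visible phytotoxicity were recorded weekly for 21 days. At the end, emergence, survival, shoot fresh weight and visible damage were recorded. Effect concentrations were derived from dose–response curves.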

Pisum sativum (pea) = assay: Seedling emergence and seedling growth test, OECD 208; assay type: in vivo; conditions: 21 days
Procedure, shortened: as §1

Daphnia magna = assay: 21-day semi-static reproduction test; assay type: in vivo
Lumbriculus variegatus = assay: Water-sediment test, OECD 225, 28 days; assay type: in vivo
Procedure, shortened: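 Lumbriculus variegatus test per OECD 225 in spiked artificial sediment, run for 28 days. Nominal levels were 18.8, 37.5, 75, 150, 300 and 600 mg/kg sediment DW, with four replicates each. An untreated control and a solvent control were run, six replicates each.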

Caenorhabditis elegans = assay: Sediment toxicity test, ISO 10872, 96 h; assay type: in vivo
Procedure, shortened: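 GLP sediment test with Caenorhabditis elegans per ISO 10872. Sediment levels were 25.6, 64, 160, 400 and 1,000 mg/kg sediment DW, with four replicates per control and per concentration. Fertility, reproduction and growth were read 96 h after the nematodes were added.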

[6] = system: Pacific oyster Crassostrea gigas; assay: 24-h embryo-larval developmental test; assay type: in vivo; conditions: initially measured concentrations
Risk characterisation = assay: Risk characterisation
Procedure, shortened: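 For each compartment, a PNEC was derived by dividing the NOEC (or EC10 where indicated) by an assessment factor. Risk was expressed as the PEC/PNEC ratio.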

[7] = Assessment of secondary poisoning
[8] = Antioxidant efficacy, storage of complete feed for sows; conditions: for peroxide value after 3 months of storage: basal feed 47.3 meq O2/kg fat
[9] = Oxygen bomb method, feed for chickens for fattening; conditions: for induction period: basal feed 7 h
Beagle dogs = conditions: ref EFSA FEEDAP Panel, 2015, cited from earlier work
[10] = ref EFSA, 2010, cited from earlier work
[11] = cited from earlier work; for Water solubility: ref EFSA, 2010
[12] = at 25°C; ref EFSA, 2010; cited from earlier work
[13] = 5,000 mg/kg feed (EQ4), 90 days
[14] = 10,000 mg/kg feed (EQ5), 90 days

## CCOc1ccc2c(c1)C(C)=CC(C)(C)N2 [EQ, 6‐ethoxy‐1,2‐dihydro‐2,2,4‐trimethylquinoline]
[1]; after 90 days at 40°C, 75% RH
  EQ losses: about 80%
[1]; after 90 days, ambient conditions
  EQ losses: 30–50%
[2]; H2O2
  share of the lost EQ identified as DMEQ, EQI and EQDM: around 56%
[2]; H2O2, after 4 h
  EQ oxidised: 83%
[2]; H2O2, spontaneously
  EQ oxidised: 75%
[3]
  extent of metabolism: metabolised extensively
[3]; irrespective of origin
  number of metabolites identified: 17
[4]
  extent of metabolism: metabolised extensively
[4]; irrespective of origin
  number of metabolites identified: 18
Atlantic salmon; 5,000 mg/kg feed (EQ4)
  condition factor: 1.3 g/mL
  daily feed intake: 2.9 g/fish per day
  specific growth rate: 0.8 % bw per day
  total feed intake: 255 g/fish
Atlantic salmon; [13]
  bw gain: 276 g
  final bw: 537 g
Atlantic salmon; 10,000 mg/kg feed (EQ5)
  condition factor: 1.1 g/mL
  daily feed intake: 1.1 g/fish per day
  final salmon length: 29 cm
  specific growth rate: 0.1 % bw per day
  total feed intake: 100 g/fish
Atlantic salmon; [14]
  bw gain: 38 g
  final bw: 301 g
Atlantic salmon; up to 10,000 mg/kg feed, 90 days
  mortality: No fish died
[5]
  concentration at 90 days: 40 ng/g
Adsorption coefficient
  Koc (used for Phase II exposure assessment): 331 L/kg
Adsorption coefficient; pH 2.5
  Log Koc: 1.55
  estimated Koc: 35
Adsorption coefficient; pH 6.5
  Log Koc: 2.52
  estimated Koc: 331
Eisenia andrei
  LC50 (mortality): 693 mg test item/kg soil DW
  NOEC for biomass: ≥ 556 mg test item/kg soil DW
  NOEC for mortality: 556 mg test item/kg soil DW
  NOEC for reproduction: 171 mg test item/kg soil DW
Terrestrial plants; all species tested
  concentration with statistically significant effects on shoot fresh weight: 111 mg test item/kg soil DW
Terrestrial plants; lowest calculated, 21 days
  EC10: 55.8 mg test item/kg soil DW
Terrestrial plants; shoot fresh weight, 21 days
  lowest calculated EC50: 155 mg test item/kg soil DW
Pisum sativum (pea)
  EC50, shoot fresh weight: 181.3 mg/kg
Daphnia magna; as used in risk characterisation
  EC10: 0.06 µg/mL (≈ 0.276 µM)
Daphnia magna; nominal concentrations, 95% confidence interval 46.9–76.0
  21-day EC10 (number of offspring per introduced and survived parent): 0.0597 µg/mL
Lumbriculus variegatus
  EC10 for total number of worms/reproduction and total biomass per replicate: 148 mg test item/kg sediment DW and 148 ^* mg test item/kg sediment DW
  NOEC for total number of worms and reproduction: 150 mg test item/kg sediment DW
Lumbriculus variegatus; 300 mg/kg sediment DW
  mortality: 50%
Lumbriculus variegatus; 600 mg/kg sediment DW
  mortality: 100%
Caenorhabditis elegans
  EC10 for fertility and growth: > 1,000 mg/kg sediment DW
  EC10 for reproduction: 727 mg/kg sediment DW
  NOEC for fertility, reproduction and growth: 400 mg/kg sediment DW
[6]
  24-h NOEC (development): 2.9 mg/L
Risk characterisation
  PEC/PNEC, fish farmed in land-based systems: 0.10
  PEC/PNEC, freshwater sediment: 0.02
  PEC/PNEC, marine sediment: 1,550
  PEC/PNEC, terrestrial compartment (earthworm): 0.03
Risk characterisation; AF 10
  PNEC, freshwater sediment: 12,500 μg/kg
  PNEC, terrestrial compartment (earthworm): 17,100 μg/kg
Risk characterisation; AF 50
  PNEC, freshwater compartment: 1.2 µg/L
Risk characterisation; EQ used in terrestrial animals
  PEC/PNEC, freshwater compartment: 5
Risk characterisation; equilibrium partitioning approach, AF 1,000
  PNECsed, marine sediment: 70.8 µg/kg
[7]
  PECfish/PNECoral: 1
[7]; from NOEC 80 mg/kg feed, assessment factor of 90
  NECoral: 0.89 mg/kg
[7]; listed as Ethoxyquin
  PECfish/PNECoral: 1.0
[8]; 25 mg EQ/kg feed (EQ25)
  EQ content after 3 months of storage: completely disappeared
  peroxide value after manufacturing: 0.89 meq O2/kg fat
  peroxide value after 3 months of storage: approx. 23.8
[8]; 50 mg EQ/kg feed (EQ50)
  peroxide value after manufacturing: 1.36 meq O2/kg fat
  reduction of EQ after 3 months of storage: approx. 80%
  peroxide value after 3 months of storage: ~13.6
[9]; 25 mg ethoxyquin/kg feed
  induction period: 7.6 h
[9]; 50 mg ethoxyquin/kg feed
  protection factor: 1.46
  induction period: 9.9 h
Beagle dogs; dogs, based on hepatocellular necrosis
  lowest NOAEL: 2 mg/kg bw per day
Beagle dogs
  maximum potentially safe concentration in feeds for dogs: 11 mg/kg complete feed
[10]; pH 5
  Octanol/water partition coefficient (log Kow 25°C): 3.18
[10]; pH 7
  Octanol/water partition coefficient (log Kow 25°C): 3.39
[10]; pH 9
  Octanol/water partition coefficient (log Kow 25°C): 3.19
[11]; pH 5, 20°C
  Water solubility: 101 µg/mL
[11]; pH 7, 20°C
  Water solubility: 60 µg/mL
[11]; pH 7
  Solubility at pH 7 (input for PEC): 60 mg/L
[11]; pH 9, 20°C
  Water solubility: 70 µg/mL
[12]
  Vapour pressure: 3.46 × 10^–2 at 25 °C Pa
